A selection: hits, their analogues and other compounds. The true share with any hit is near 1.4%.
FXIa inh: inhibitors of human coagulation factor XIa. P03951. purified FXIa, Boc-Glu-Ala-Arg-AMC fluorogenic substrate. inhibition, % at 5 µM. 220,000 tested, 0.14% active. AID 798;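 active = inhibition of at least 40%; inactive = inhibition below 40%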;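 also: fluorescence of freed AMC excited at 355 nm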
Thrombin inh: inhibitors of human thrombin. inhibition, % at 5 µM. alpha-thrombin, Boc-VPR-AMC fluorogenic substrate cleavage. 220,000 tested, 0.26% active;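 active = inhibition at or above 40%; inactive = inhibition below 40%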
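Assay system: human alpha-thrombin enzyme. Reagent: Boc-VPR-AMC substrate, 15 µM final. Compound dosing: one concentration per compound, 5 µM, with 0.2% DMSO. Incubation: room-temperature reaction. Technique: AMC fluorescence, 355/460 nm. Measure: % inhibition relative to enzyme controls and enzyme-free blanks.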
FXIIa inh 1536: inhibitors of human coagulation factor XIIa | P00748 | purified FXIIa, Boc-QGR-AMC fluorogenic substrate, 2 h | inhibition, % at 5 µM | 220,000 tested, 0.3% active; in the data active = inhibition above about 40%
Target sequence (P00748 20-372 limits assumed): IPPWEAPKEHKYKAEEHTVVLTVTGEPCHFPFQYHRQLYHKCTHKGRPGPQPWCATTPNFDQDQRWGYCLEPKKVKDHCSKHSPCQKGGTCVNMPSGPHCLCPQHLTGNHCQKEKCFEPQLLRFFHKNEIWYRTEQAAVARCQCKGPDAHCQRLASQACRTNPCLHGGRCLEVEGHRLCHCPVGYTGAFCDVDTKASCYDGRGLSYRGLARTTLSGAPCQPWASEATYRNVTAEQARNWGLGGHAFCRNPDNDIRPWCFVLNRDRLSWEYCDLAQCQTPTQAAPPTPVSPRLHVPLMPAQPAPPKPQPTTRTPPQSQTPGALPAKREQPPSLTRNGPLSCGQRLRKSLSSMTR
Target sequence (P00748 373-615 limits assumed): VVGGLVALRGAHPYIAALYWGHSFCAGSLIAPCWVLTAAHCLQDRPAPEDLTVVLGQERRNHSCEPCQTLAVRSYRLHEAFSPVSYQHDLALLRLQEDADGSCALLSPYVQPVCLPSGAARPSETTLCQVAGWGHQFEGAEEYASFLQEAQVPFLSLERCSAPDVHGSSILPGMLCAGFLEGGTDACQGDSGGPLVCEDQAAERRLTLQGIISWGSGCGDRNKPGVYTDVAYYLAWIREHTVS
m-calpain inh: inhibitors of pig calpain II; inhibition, % at 16 µM; purified calpain II, fluorogenic peptide substrate, 30 min; 220,000 tested, 0.37% active; AID 1236;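 active = inhibition above about 50%, limit read from the data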
Furin inh: human furin inhibition | P09958 | purified furin, fluorogenic substrate cleavage | inhibition, % at 20 µM or 30 µM | 220,000 tested, 0.061% active; in the data active = inhibition above about 25%
KLK5 inh: inhibitors of human kallikrein 5; recombinant hK5, fluorogenic AMC substrate cleavage; inhibition, % at 5 µM; 210,000 tested, 0.59% active;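 active = inhibition of 40% or more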
A number is an active result; n = inactive; x = no result given.

SMILES	FXIa inh	Thrombin inh	FXIIa inh 1536	m-calpain inh	Furin inh	KLK5 inh
CC(=O)Nc1ccc(S(=O)(=O)N2CCN(Cc3ccncc3)CC2)cc1	n	n	n	n	n	n
CCOC(=O)c1ccccc1-c1csc(N)n1	n	n	n	n	n	n
COc1ccc(-c2ncn(CCC#N)c2[N+](=O)[O-])cc1	n	n	n	n	n	n
O=C(Nc1ccc2ccccc2c1)C(=O)C1C(=O)Nc2ccccc21 (stereo unspecified)	n	n	n	51	n	n
OC(CN1C2=NCCN2c2ccccc21)c1ccc(Br)cc1 (stereo unspecified)	n	n	n	n	n	52.9
CCOc1c(Br)cc(CNc2ncn[nH]2)cc1OC	n	n	n	n	n	n
Cc1cc(NC(=S)N(Cc2cccc(Br)c2)CC2CCC(C(=O)O)CC2)ccc1Cl (stereo unspecified)	n	n	n	53	n	x
COc1ccc(N2CCN(C(=O)c3ccc(COc4ccc5c(C)cc(=O)oc5c4)cc3)CC2)cc1	n	n	n	n	n	n
Cc1csc(NC(=O)C(CC(C)C)NS(=O)(=O)c2ccc3c(c2)oc(=O)n3C)n1 (stereo unspecified)	n	n	106.9	n	n	54.6
NNC(=O)CCn1nnc2ccccc21	n	n	n	n	n	n
Cc1ccc(S(=O)(=O)N2CCN(c3c([N+](=O)[O-])cc(C(F)(F)F)cc3[N+](=O)[O-])CC2)cc1	n	n	n	n	n	n
C=CCSc1nc(C)c(CCCC)c(=O)[nH]1	n	n	n	n	n	x
Cc1ccc(NC(=O)c2ccccc2-c2cc(C)no2)cc1	n	n	n	n	n	n
CC(C)N(Cc1nc(-c2ccccc2)no1)C(=O)c1ccc(Cl)cc1	n	n	n	n	n	n
Cc1cc(NC(=O)CSc2nc3sc4c(c3c(=O)n2C)CCCC4)no1	n	n	n	52	n	n
CCOC(=O)N1CCN(Cc2c(NC(=O)c3ccco3)sc(C)c2C)CC1	n	n	n	n	n	n
Cc1ccc2nc(C(F)C(F)(F)F)[nH]c2c1 (stereo unspecified)	n	n	n	n	n	n
c1ccc(-n2ncc3c(NCc4cccs4)ncnc32)cc1	n	n	n	64	n	n
C=CCn1c(SCC(=O)Nc2cccc(C(=O)OC)c2)nnc1C(C)NC(=O)c1cccs1 (stereo unspecified)	n	n	n	n	n	49.5
COc1ccc(N=C2S/C(=C\c3ccc(OCC(=O)O)cc3)C(=O)N2CCc2c[nH]c3ccccc23)cc1	n	n	n	82.1	n	n
CCOC(=O)c1c(N)sc(C(=O)N2CCCC(C(N)=O)C2)c1C (stereo unspecified)	x	x	x	x	n	x
O=[N+]([O-])c1cc(C(F)(F)F)ccc1NCCCCNS(=O)(=O)c1ccc(Cl)cc1	n	n	n	n	n	n
CCCCSc1nc2c(cc1C#N)CCC2	n	n	n	n	n	103.7
N/C(=N\OC(=O)c1cccc(Cn2cc(C(F)(F)F)ccc2=O)c1)c1ccccc1	n	n	n	n	n	n
O=C1c2ccccc2C(Nc2ccc3c(c2)OCCO3)N1c1ccccn1 (stereo unspecified)	n	n	n	n	n	51
SMILES	FXIa inh	Thrombin inh	FXIIa inh 1536	m-calpain inh	Furin inh	KLK5 inh
CC1CN(C(=O)c2ccc3c(c2)OCO3)CC(C)O1 (stereo unspecified)	n	n	n	n	n	n
COc1cccc(CN(C)C(=O)CCc2nnc(-c3ccsc3)o2)c1	n	94.1	n	n	n	n
N#CC1=C(N)C(C#N)(C#N)[C@H](c2ccoc2)[C@H]2CN(Cc3ccccc3)CC=C12	n	n	n	n	n	112.0
CCCCOc1ccc(C(=O)N2CCCCCC2)cc1	n	n	n	n	n	n
Cc1cc(Cl)c(S(=O)(=O)N2CCCC2)cc1OCC(N)=O	n	n	n	n	n	x
Cc1cc(C)cc(N2CC(C(=O)O)CC2=O)c1 (stereo unspecified)	n	n	n	n	n	n
CC(C)(C)c1ccc(Cn2nnc3c(=O)[nH]c(C4CCN(C(=O)Cc5cccs5)CC4)nc32)cc1	n	n	n	n	n	118
CS(=O)(=O)c1ccc(C(=O)N2CCc3ccccc3C2)cc1	n	n	n	59	n	n
Nc1cc(=O)[nH]c(=O)n1Cc1ccco1	n	n	n	n	26	n
Fc1ccccc1N1CCN(C(c2cccs2)c2nnnn2CCc2ccccc2)CC1 (stereo unspecified)	n	n	n	55	n	n
COc1ccccc1C(=O)O/N=C(/C)c1ccc(N2C(=O)C3CCCCC3C2=O)cc1 (stereo unspecified)	n	n	n	54.1	n	n
COc1cccc(COc2nc3c(c(=O)n(C)c(=O)n3C)n2C)c1	n	n	n	76.0	n	n
COC(=O)c1nc(NC(=O)c2ccccc2Cl)n[nH]1	n	x	81.9	n	n	48.2
Oc1cccc(NC(=S)N=Nc2c(O)[nH]c3ccccc23)c1	n	n	n	n	n	78.4
Cc1ccc(C)c(Nc2nc(N)c3ccccc3n2)c1	n	n	n	n	n	n
CNc1ccccc1NC(=O)CCn1c(=S)oc2ccccc21	n	n	n	n	n	n
CCOC(=O)N1CCN(S(=O)(=O)c2ccc(Br)s2)CC1	n	n	n	n	n	n
O=c1cc(-c2ccccc2)nc2nc(-c3ccco3)[nH]n12	n	n	n	n	n	n
COc1ccc(NC(=O)CN2C(=O)/C(=C3\SC(=S)N(C4CCS(=O)(=O)C4)C3=O)c3ccccc32)cc1 (stereo unspecified)	n	n	n	56	n	n
Fc1ccccc1C1CC(c2ccco2)=Nc2ccccc2S1 (stereo unspecified)	n	n	n	n	n	n
O=C1c2ccccc2C(=O)N1OCc1c(F)cccc1Cl	n	n	n	n	n	n
CCOC(=O)c1cc(-c2ccc(C)cc2)n(CC(=O)NCc2ccco2)c1C	n	n	n	n	n	54.2
CCCCCCCCCCn1c2c(c(=N)c3c1CCC3)CCC2	n	n	n	54	n	n
CCSc1nnc(NC(=O)[C@H](C)N2C(=O)C3CC=CCC3C2=O)s1 (stereo partly specified)	56.4	n	n	n	n	45.9
Cc1c(-n2cc(C(=O)c3ccccc3O)cc(C#N)c2=O)c(=O)n(-c2ccccc2)n1C	n	n	n	n	n	64.7
CCOC(=O)CSc1nnc(-c2ccccc2)o1	44	n	n	n	n	n
O=C(CNC(=O)c1ccccc1F)OC(C(=O)Nc1cc(C(F)(F)F)ccc1Cl)c1ccccc1 (stereo unspecified)	n	n	n	61	n	n
N#C/C(=C\c1c(N2CCC(C(N)=O)CC2)nc2ccccn2c1=O)S(=O)(=O)c1ccccc1	n	n	n	n	n	n
Cc1ccc(-n2cc(C(=O)c3ccc(F)cc3)nn2)cc1Cl	n	n	n	n	n	n
CC(C)n1nnnc1SCC(=O)Nc1ccc2c(c1)OCCO2	n	n	n	n	n	n
